# From ChEMBL document CHEMBL2346621, “Discovery of novel tricyclic indole derived inhibitors of HCV NS5B RNA dependent RNA polymerase” (Bioorg Med Chem, 2013)
# How the values were obtained:
# [1] = Cytotoxicity against human hepatoma cells assessed as cell viability by MTS assay; type: cell-based
# Summary of the method: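 Cellular toxicity was measured by MTS assay, with GAPDH also used as an internal control, and expressed as CC50.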
# Hepatitis C virus [2] = assay: Inhibition of HCV-1b Con-1 C-terminal His6x-tagged NS5B delta21 RNA dependent RNA polymerase expressed in Escherichia coli JM109 (DE3) assessed as [alpha-33P]CTP incorporation in RNA after 30 mins by scintillation counting analysis; parameters: species or system Hepatitis C virus subtype 1b; conditions: Con1, JM 109, 0.5 h
# [3] = AUC (0 to 6 hrs) in rat at 10 mg/kg, po; type: ADME, organism-based; parameters: time < 6 hr, dose 10 mg/kg, route oral; conditions: plasma
# Summary of the method: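 Rapid rat assay: single oral 10 mg/kg dose in 0.4% HPMC. Plasma AUC integrated over 0–6 h after dosing (AUC0–6 h).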
# Hepatitis C virus [4] = assay: Antiviral activity against Hepatitis C virus infected in human hepatoma cells assessed as reduction in replicon RNA level; type: functional, organism-based, Hepacivirus hominis
# Summary of the method: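 Replicon-bearing hepatoma cells were used. EC50 is the concentration that reduces viral RNA levels by 50%.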
IC50 (Hepatitis C virus [2]) [µM],AUC(0-t) at 6 h [3] [µM·h],EC50 (Hepatitis C virus [4]) [µM],Structure (SMILES),CC50 [1] [µM]
0.01,1.2,0.05,Cc1ccccc1Cn1c(C(=O)NS(C)(=O)=O)c(-c2ccc[nH]c2=O)c2c3occc3ccc21,> 10
0.01,–,1,O=C(NS(=O)(=O)Cc1ccccc1)c1c(-c2ccc[nH]c2=O)c2cc(Cl)ccc2n1Cc1cc(F)ccc1F,–
0.027,104,3.5,O=C(O)c1c(-c2ccc[nH]c2=O)c2c3c(ccc2n1Cc1cc(F)ccc1F)CCC3,> 10
0.007,–,2,O=C(O)c1c(-c2ccc[nH]c2=O)c2c3c(ccc2n1Cc1cc(F)ccc1F)OC(F)(F)O3,> 10
1.7,104,–,O=C(O)c1c(-c2ccc[nH]c2=O)c2c3scnc3ccc2n1Cc1cc(F)ccc1F,> 10
0.009,–,0.7,O=C(O)c1c(-c2ccc[nH]c2=O)c2c3ncsc3ccc2n1Cc1cc(F)ccc1F,> 10
0.034,–,3.1,O=C(O)c1c(-c2ccc[nH]c2=O)c2c3ccoc3ccc2n1Cc1cc(F)ccc1F,> 10
0.031,146,0.16,O=C(O)c1c(-c2ccc[nH]c2=O)c2c3occc3ccc2n1Cc1cc(F)ccc1F,> 10
0.008,11,0.46,O=C(O)c1c(-c2ccc[nH]c2=O)c2c3c(ccc2n1Cc1cc(F)ccc1F)CCO3,> 10
2.9,–,–,Cc1coc2c1ccc1c2c(-c2ccc[nH]c2=O)c(C(=O)O)n1Cc1cc(F)ccc1F,> 10
> 5,–,–,CCc1coc2c1ccc1c2c(-c2ccc[nH]c2=O)c(C(=O)O)n1Cc1cc(F)ccc1F,> 10
0.007,–,0.12,O=C(O)c1c(-c2ccc[nH]c2=O)c2c3occ(Cl)c3ccc2n1Cc1cc(F)ccc1F,> 10
0.021,–,2,Cc1cc2ccc3c(c(-c4ccc[nH]c4=O)c(C(=O)O)n3Cc3cc(F)ccc3F)c2o1,> 10
0.009,11,0.05,CS(=O)(=O)NC(=O)c1c(-c2ccc[nH]c2=O)c2c3occc3ccc2n1Cc1cc(F)ccc1F,> 10
0.006,0.7,0.11,CCS(=O)(=O)NC(=O)c1c(-c2ccc[nH]c2=O)c2c3occc3ccc2n1Cc1cc(F)ccc1F,> 10
0.008,1,0.05,CC(C)S(=O)(=O)NC(=O)c1c(-c2ccc[nH]c2=O)c2c3occc3ccc2n1Cc1cc(F)ccc1F,> 10
0.016,–,0.05,O=C(NS(=O)(=O)C1CC1)c1c(-c2ccc[nH]c2=O)c2c3occc3ccc2n1Cc1cc(F)ccc1F,> 10
0.031,2.4,0.08,CS(=O)(=O)NC(=O)c1c(-c2ccc[nH]c2=O)c2c3occc3ccc2n1Cc1ccc(F)cc1F,> 10
0.008,9.5,0.1,CS(=O)(=O)NC(=O)c1c(-c2ccc[nH]c2=O)c2c3occc3ccc2n1Cc1ccccc1F,> 10
0.006,–,0.06,Cc1ccc(Cn2c(C(=O)NS(C)(=O)=O)c(-c3ccc[nH]c3=O)c3c4occc4ccc32)c(C)c1,> 10
0.01,–,0.03,CS(=O)(=O)NC(=O)c1c(-c2ccc[nH]c2=O)c2c3occc3ccc2n1Cc1cc(C(N)=O)ccc1F,> 10
0.003,0.3,0.03,Cc1cccc(Cn2c(C(=O)NS(C)(=O)=O)c(-c3ccc[nH]c3=O)c3c4occc4ccc32)c1F,> 10
0.003,–,0.05,CS(=O)(=O)NC(=O)c1c(-c2ccc[nH]c2=O)c2c3occc3ccc2n1Cc1ccccc1Cl,> 10
